Calls of active or inactive are those of the source. No cut-off for these calls is given here.
Tests used:
[1] = Cytotoxicity against mouse RAW264.7 cells assessed as cell viability at 100 uM measured after 24 hrs by MTT assay relative to control; format: cell-based; conditions: read-out: Activity
How it was run: (§1)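 RAW 264.7 murine macrophages grown in RPMI-1640 with 10% heat-inactivated FBS at 37 °C, 5% CO2. Cells seeded at 4 x10^4 per well and exposed 24 h to 0–500 µM compound (DMSO 0.2% final). Medium replaced with 0.5 mg/mL MTT for 4 h, formazan dissolved in isopropanol, absorbance read at 570 nm. Triplicates in three independent experiments.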

Rattus norvegicus = assay: Antiinflammatory activity in Wistar rat assessed as inhibition of carrageenan-induced paw edema formation at 100 mg/kg, po administered 1 hr before carrageenan stimulation and measured after up to 6 hrs relative to control; format: functional
How it was run: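 Male Wistar rats (250–300 g), N = 5 per group, dosed orally 1 h before 0.1 mL of 1% carrageenan in physiological saline was injected into the right paw. Paw volume was read by plethysmometer at 0, 1, 2, 3, 4, 5 and 6 h. Edema was taken as the right-minus-left paw volume difference. % inhibition = (untreated − treated)/untreated × 100 at each time point.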

[2] = target: T1, Prostaglandin G/H synthase 1 (Bos taurus) (UniProt O62664); assay: Inhibition of bovine COX1 at 100 uM using arachidonic acid as substrate preincubated for 5 mins followed by substrate addition and measured after 5 mins by […]-based fluorescence assay relative to control
T1 sequence (whole entry): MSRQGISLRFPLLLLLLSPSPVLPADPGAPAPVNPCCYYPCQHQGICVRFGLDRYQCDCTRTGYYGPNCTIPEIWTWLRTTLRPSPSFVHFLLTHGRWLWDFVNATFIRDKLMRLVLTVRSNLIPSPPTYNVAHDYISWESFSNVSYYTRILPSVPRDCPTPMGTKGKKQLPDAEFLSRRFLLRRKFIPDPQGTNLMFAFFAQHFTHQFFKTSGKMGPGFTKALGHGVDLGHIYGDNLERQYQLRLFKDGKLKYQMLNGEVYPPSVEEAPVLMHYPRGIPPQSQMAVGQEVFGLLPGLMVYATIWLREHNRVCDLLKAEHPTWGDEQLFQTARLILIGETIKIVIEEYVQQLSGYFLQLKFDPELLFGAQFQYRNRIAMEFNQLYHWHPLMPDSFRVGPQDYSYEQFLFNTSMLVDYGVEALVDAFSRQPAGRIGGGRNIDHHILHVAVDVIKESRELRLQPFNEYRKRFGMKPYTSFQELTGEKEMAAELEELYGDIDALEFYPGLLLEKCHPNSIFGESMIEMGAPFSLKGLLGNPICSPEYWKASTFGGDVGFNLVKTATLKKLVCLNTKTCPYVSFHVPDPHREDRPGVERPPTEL
How it was run: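 Bovine COX-1 preincubated 5 min in buffer with compound (100 µM) or SC-560 as reference. ADHP and arachidonic acid then added, and resorufin fluorescence read after 5 min (ex 530–540 / em 585–595 nm). Resorufin arises from ADHP reacting with the COX-derived PGG2.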

[3] = target: T2, Nitric oxide synthase, inducible (Mus musculus) (UniProt P29477); assay: Inhibition of iNOS in mouse macrophages assessed as reduction in LPS-induced nitric oxide production at 50 uM incubated for overnight by griess assay relative to control
T2 sequence (whole entry): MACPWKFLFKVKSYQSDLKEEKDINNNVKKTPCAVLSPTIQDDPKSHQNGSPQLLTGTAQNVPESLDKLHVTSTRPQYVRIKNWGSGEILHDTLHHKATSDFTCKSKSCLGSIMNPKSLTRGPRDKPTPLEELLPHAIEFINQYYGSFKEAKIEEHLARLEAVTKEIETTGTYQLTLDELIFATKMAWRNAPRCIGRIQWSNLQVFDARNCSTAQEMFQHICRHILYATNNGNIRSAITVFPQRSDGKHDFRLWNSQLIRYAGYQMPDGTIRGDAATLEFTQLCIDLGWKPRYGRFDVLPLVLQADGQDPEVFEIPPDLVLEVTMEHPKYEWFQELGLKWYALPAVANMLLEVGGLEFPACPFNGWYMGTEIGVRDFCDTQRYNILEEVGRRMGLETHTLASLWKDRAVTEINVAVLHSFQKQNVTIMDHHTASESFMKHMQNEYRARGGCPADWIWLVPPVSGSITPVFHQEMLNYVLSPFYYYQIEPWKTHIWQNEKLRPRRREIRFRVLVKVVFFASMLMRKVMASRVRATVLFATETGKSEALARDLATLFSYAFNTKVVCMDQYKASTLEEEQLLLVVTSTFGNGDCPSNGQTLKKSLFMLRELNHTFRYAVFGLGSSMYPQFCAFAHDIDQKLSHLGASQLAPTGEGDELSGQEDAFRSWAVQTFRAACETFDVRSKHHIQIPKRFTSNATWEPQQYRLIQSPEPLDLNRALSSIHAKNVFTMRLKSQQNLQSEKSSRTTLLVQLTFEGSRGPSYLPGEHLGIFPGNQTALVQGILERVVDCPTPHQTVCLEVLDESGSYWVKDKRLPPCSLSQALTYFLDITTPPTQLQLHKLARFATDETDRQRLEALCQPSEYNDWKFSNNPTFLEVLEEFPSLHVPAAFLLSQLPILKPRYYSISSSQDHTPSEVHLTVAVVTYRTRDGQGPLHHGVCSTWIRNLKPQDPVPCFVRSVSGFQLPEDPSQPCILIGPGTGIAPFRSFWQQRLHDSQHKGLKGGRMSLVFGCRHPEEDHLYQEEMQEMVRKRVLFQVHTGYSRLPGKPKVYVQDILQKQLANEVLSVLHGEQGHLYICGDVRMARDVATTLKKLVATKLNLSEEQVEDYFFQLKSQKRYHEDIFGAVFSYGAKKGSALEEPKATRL
How it was run: (§2)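 Murine macrophages seeded at 4 x10^4 per well with compound at 50 or 100 µM, with or without LPS (100 ng/mL), overnight under standard conditions. Supernatant mixed 1:1 with Griess reagent and read at 570 nm. Nitrite quantified from a NaNO2 standard curve. Triplicates in three independent experiments.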

[4] = target: T2, Nitric oxide synthase, inducible (Mus musculus); assay: Inhibition of iNOS in mouse macrophages assessed as reduction in LPS-induced nitric oxide production at 100 uM incubated for overnight by griess assay relative to control; how it was run: as §2
[5] = Selectivity index, ratio of inhibition of human recombinant COX-2 at 100 uM to inhibition of bovine COX-1 at 100 uM
How it was run: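 SI is COX-2/COX-1 activity ratio. Percent inhibition at 100 µM: human recombinant COX-2 (15 min preincubation) and bovine COX-1 (5 min preincubation). Fluorometric ADHP/arachidonic acid read-out after 5 min.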

[6] = target: T3, Prostaglandin G/H synthase 2 (Homo sapiens, UniProt P35354); assay: Inhibition of human recombinant COX-2 using arachidonic acid as substrate preincubated for 15 mins followed by substrate addition and measured after 5 mins by […]-based fluorescence assay
T3 sequence (P35354 whole entry): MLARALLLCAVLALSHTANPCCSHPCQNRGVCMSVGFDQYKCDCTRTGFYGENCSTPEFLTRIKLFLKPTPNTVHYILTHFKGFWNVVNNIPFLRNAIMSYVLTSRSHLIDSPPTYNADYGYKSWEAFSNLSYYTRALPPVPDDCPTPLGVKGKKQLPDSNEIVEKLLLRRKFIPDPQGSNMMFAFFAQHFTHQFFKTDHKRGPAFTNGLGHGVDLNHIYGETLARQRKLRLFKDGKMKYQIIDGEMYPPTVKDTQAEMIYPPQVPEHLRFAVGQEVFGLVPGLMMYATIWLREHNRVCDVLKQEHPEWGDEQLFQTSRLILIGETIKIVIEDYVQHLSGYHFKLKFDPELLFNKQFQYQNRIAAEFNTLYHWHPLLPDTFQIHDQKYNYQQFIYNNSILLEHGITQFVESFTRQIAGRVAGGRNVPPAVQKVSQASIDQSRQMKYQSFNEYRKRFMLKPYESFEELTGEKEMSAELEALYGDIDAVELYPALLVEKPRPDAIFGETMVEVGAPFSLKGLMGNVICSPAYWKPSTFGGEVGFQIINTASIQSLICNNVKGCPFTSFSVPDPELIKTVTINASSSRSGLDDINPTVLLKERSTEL
How it was run: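 Human recombinant COX-2 preincubated 15 min in buffer with compound (100 µM) or DuP-697 as reference. ADHP and arachidonic acid then added, and resorufin fluorescence read after 5 min (ex 530–540 / em 585–595 nm).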

RAW264.7 = assay: Cytotoxicity against mouse RAW264.7 cells assessed as reduction in cell viability at 500 uM measured after 24 hrs by MTT assay; format: cell-based; conditions: raw264.7, 24 h; how it was run: as §1
[7] = Cytotoxicity against mouse RAW264.7 cells assessed as cell viability at 500 uM measured after 24 hrs by MTT assay relative to control; format: cell-based; conditions: read-out: Activity; how it was run: as §1

Compound | inhibition [2] | inhibition [3] | inhibition [4] | Selectivity Index [5] | IC50 [6] | viability at 24 h, 100 µM [1] | inhibition (Rattus norvegicus) | Activity (RAW264.7) | inhibition in vivo at 100 mg/kg (Rattus norvegicus) | viability at 24 h, 500 µM [7]
CC(=O)Nc1ccc(-c2nc3ccccc3n2-c2ccc(NC(C)=O)cc2)cc1 | 59.5% | 10.1% | 15.3% | 0.53 |  | > 90% | Active |  |  | 
O=[N+]([O-])c1ccc(-c2nc3ccccc3n2-c2ccc([N+](=O)[O-])cc2)cc1 | 29.3% | 22.4% | 33.8% | 1.63 |  | ≤ 90% |  |  | 42% | ≤ 90%
Nc1ccc(-c2nc3ccccc3n2-c2ccc(N)cc2)cc1 | 29.7% | 42.5% | 44.1% | 1.55 | 173 µM | > 90% | Active |  |  | ≥ 80%
Nc1ccc(-n2c(-c3ccc(Br)cc3)nc3ccccc32)cc1 | 62.3% | 62.5% | 74.2% | 0.11 |  | > 90% | Active |  |  | ≥ 80%
CC(C)Cc1ccc(C(C)C(=O)O)cc1 (centres undefined) [IBUPROFEN] | 56.6% | 82.1% | 83.7% |  |  |  |  |  | 42% | 
N#Cc1ccc(-c2nc3ccccc3n2-c2ccc([N+](=O)[O-])cc2)cc1 | 29% | 24.4% | 46% | 1.63 |  | > 90% | Active | Toxic |  | 
O=[N+]([O-])c1ccc(-n2c(-c3ccc(Br)cc3)nc3ccccc32)cc1 | 18.3% | 46.5% | 45.8% | 2.77 | 102 µM | > 90% |  | Toxic | 42% | 
CC(=O)Nc1ccc(-n2c(-c3ccc(Cl)cc3)nc3ccccc32)cc1 | 47.4% | 75.9% | 86.4% | 0.51 |  | > 90% | Active |  |  | 

More lines, main results first:

inhibition [2] | inhibition [3] | inhibition [4] | Selectivity Index [5] | IC50 [6] | Compound | viability at 24 h, 100 µM [1] | inhibition (Rattus norvegicus) | Activity (RAW264.7) | inhibition in vivo at 100 mg/kg (Rattus norvegicus) | viability at 24 h, 500 µM [7]
40.6% | 38.1% | 44% | 1.05 | 162 µM | O=[N+]([O-])c1ccc(-n2c(-c3ccccc3)nc3ccccc32)cc1 | > 90% | Active | Toxic |  | 
17.6% | 53.2% | 53.9% | 1.37 |  | O=[N+]([O-])c1ccc(-n2c(-c3ccc(Cl)cc3)nc3ccccc32)cc1 | > 90% | Active | Toxic |  | 
23.4% | 79.8% | 87.3% | 2.68 |  | Cc1ccc(-c2ncc(Cl)cc2-c2ccc(S(C)(=O)=O)cc2)cn1 [ETORICOXIB] |  |  |  | 35% | 
48.7% | 77.3% | 83.6% | 0.58 |  | CC(=O)Nc1ccc(-n2c(-c3ccc(Br)cc3)nc3ccccc32)cc1 | > 90% | Active |  |  | 
31% | 32.6% | 46.2% | 1.06 |  | O=C(O)c1ccc(-c2nc3ccccc3n2-c2ccc([N+](=O)[O-])cc2)cc1 | > 90% | Active | Toxic |  | 
39% | 24.9% | 52.2% | 1.15 | 193 µM | Nc1ccc(-n2c(-c3ccc(Cl)cc3)nc3ccccc32)cc1 | > 90% | Active |  |  | ≥ 80%

Reference: ChEMBL document CHEMBL4627345, “Anti-inflammatory effect and inhibition of nitric oxide production by targeting COXs and iNOS enzymes with the 1,2-diphenylbenzimidazole pharmacophore” (Bioorg Med Chem, 2020)
